From ChEMBL document CHEMBL1649302, “New small-molecule inhibitor class targeting human immunodeficiency virus type 1 virion maturation” (Antimicrob Agents Chemother, 2009)
The source made the active and inactive calls. No cut-off for these calls is given here.

Legend:
[1] = test system: Human immunodeficiency virus 1; assay: Antiviral activity HIV1 92TH026 infected in human PBMC after 7 days by scintillation counting; assay type: functional, organism-based; conditions: Human immunodeficiency virus 1, 92TH026, 168 h
Procedure, shortened: (§1)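 Fresh PBMCs from HIV/HBV-seronegative donors were PHA-stimulated (4 μg/ml, 48–72 h) and kept with IL-2 (20 U/ml), with at least two donors pooled. Cells were seeded at 5 × 10⁴/well and infected (final MOI ≅0.1) with nine compound concentrations in triplicate wells. After 7 days, reverse transcriptase activity was measured in cell-free supernatant.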

[2] = test system: Human immunodeficiency virus 1; assay: Selectivity ratio of EC50 for HIV1 harboring capsid I201V mutant protein infected in human HeLa cells to EC50 for wild type HIV1 infected in human HeLa cells; assay type: functional
Procedure, shortened: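 MT-2 cells were infected for 2 h with wild-type NL4-3 or recombinant NL4-3 carrying CA I201V or SP1 A1V. They were then cocultured with HeLa CD4 LTR/beta-Gal indicator cells in serially diluted compound. Beta-gal reporter was read after 4 days. EC50s are means ± SD of 3–6 experiments. Fold change is mutant EC50 divided by wild-type EC50.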

[3] = test system: Human immunodeficiency virus 1; assay: Antiviral activity HIV1 92HT594 infected in human PBMC after 7 days by scintillation counting; assay type: functional, organism-based; conditions: Human immunodeficiency virus 1, 92HT594, 168 h
Procedure, shortened: (§2)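 PBMCs came from buffy coats pooled from 3–4 seronegative donors, were PHA-stimulated (1.5 μg/ml, 3 days) and frozen. Thawed cells were infected 1 h at 37°C with virus input set by TCID50, then pelleted and resuspended in IL-2 (10 ng/ml). They were plated at 4 × 10⁵ cells/ml onto compounds for 7 days at 37°C. Supernatant RT activity was measured by Quan-T-RT scintillation assay.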

[4] = Therapeutic index, ratio of CC50 for human PBMC to EC50 for HIV1 92HT596 infected in human PBMC; conditions: read-out: TI
Procedure, shortened: (§3)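 Frozen PHA-stimulated (1.5 μg/ml, 3 days) buffy-coat PBMCs pooled from three or four seronegative donors. Infected with a TCID50-based virus input per 10⁶ cells for 1 h at 37°C, then pelleted and resuspended in 10 ng/ml IL-2. Plated at 4 × 10⁵ cells/ml on compound dilutions for 7 days at 37°C. Supernatant RT measured by Quan-T-RT. TI is mean CC50 divided by mean EC50.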

[5] = test system: Human immunodeficiency virus 1; assay: Antiviral activity HIV1 92HT599 infected in human PBMC after 7 days by scintillation counting; assay type: functional, organism-based; conditions: Human immunodeficiency virus 1, 92HT599, 168 h; procedure, shortened: as §2
[6] = test system: Human immunodeficiency virus 1; assay: Antiviral activity HIV1 92BR014 infected in human PBMC after 7 days by scintillation counting; assay type: functional, organism-based; conditions: Human immunodeficiency virus 1, 92BR014, 168 h; procedure, shortened: as §1
[7] = test system: Human immunodeficiency virus 1; assay: Antiviral activity HIV1 WEJO infected in human PBMC after 7 days by scintillation counting; assay type: functional, organism-based; conditions: Human immunodeficiency virus 1, WEJO, 168 h; procedure, shortened: as §1
[8] = test system: Human immunodeficiency virus 1; assay: Antiviral activity against HIV1 NL4-3 infected in HEK293 cells assessed as inhibition of viral p24 antigen production after 72 hrs
[9] = test system: Human immunodeficiency virus 1; assay: Antiviral activity HIV1 92RW009 infected in human PBMC after 7 days by scintillation counting; assay type: functional, organism-based; conditions: Human immunodeficiency virus 1, 92RW009, 168 h; procedure, shortened: as §2
[10] = Therapeutic index, ratio of CC50 for human PBMC to EC50 for HIV1 98IN022 infected in human PBMC; conditions: read-out: TI; procedure, shortened: as §3
[11] = Therapeutic index, ratio of CC50 for human PBMC to EC50 for HIV1 92US660 infected in human PBMC; conditions: read-out: TI
Procedure, shortened: (§4)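 PHA-stimulated (4 μg/ml, 48 to 72 h) PBMCs pooled from at least two seronegative donors, kept with 20 U/ml IL-2, plated at 5 × 10⁴ cells/well. Infected with clinical isolate (final MOI ≅0.1) alongside nine compound concentrations in triplicate wells, 7 days. Supernatant reverse transcriptase activity measured. TI is mean PBMC CC50 divided by mean EC50.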

[12] = Therapeutic index, ratio of CC50 for human PBMC to EC50 for HIV1 92TH026 infected in human PBMC; conditions: read-out: TI; procedure, shortened: as §4
[13] = test system: Human immunodeficiency virus 1; assay: Antiviral activity against HIV1 NL4-3 infected in HEK293 cells assessed as decrease in virus production at 2 times EC90 after 72 hrs by beta-galactosidase reporter gene assay; assay type: functional
[14] = Therapeutic index, ratio of CC50 for human PBMC to EC50 for HIV1 92TH014 infected in human PBMC; conditions: read-out: TI; procedure, shortened: as §4
[15] = test system: Human immunodeficiency virus 1; assay: Antiviral activity against HIV1 RF infected in human CEM-SS cells assessed as protection against virus-induced cytopathogenicity after 6 days by XTT assay; assay type: functional, organism-based; conditions: Human immunodeficiency virus 1, RF, 144 h
Procedure, shortened: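 Host cells were infected with NL4-3 or IIIB (MOI 0.08) or RF (MOI 0.025–0.819) and seeded at 2 × 10⁴/well onto half-log compound dilutions. After 6 days, XTT/PMS was added for 4 h and formazan was read at 450 nm. EC50 was the concentration giving 50% of the formazan of uninfected, compound-free cells.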

[16] = test system: Human immunodeficiency virus 1; assay: Antiviral activity against wild type HIV1 infected in human HeLa cells assessed as decrease in viral infection after 72 hrs by beta-galactosidase reporter gene assay; assay type: functional, organism-based; conditions: Human immunodeficiency virus 1, HeLa
Procedure, shortened: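 HeLa CD4 LTR/β-Gal cells (1 × 10⁴/well, DMEM + 10% FBS) were pretreated with half-log compound dilutions. They were then infected at MOI 0.03 with single-cycle NL4-3 ΔEnv reporter virus pseudotyped with envelope from HEK 293 cotransfection. EC50 was the concentration halving β-galactosidase activity versus infected untreated cells. Values are mean ± SD or representative of three experiments.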

[17] = Therapeutic index, ratio of CC50 for human PBMC to EC50 for HIV1 96USHIPS7 infected in human PBMC; conditions: read-out: TI; procedure, shortened: as §4
[18] = test system: Human immunodeficiency virus 1; assay: Antiviral activity against HIV1 92HT599 infected in human MT2 cells assessed as inhibition of viral p24 antigen production after 5 days; assay type: functional, organism-based; conditions: Human immunodeficiency virus 1, 92HT599, MT2, 120 h
Procedure, shortened: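 PM1 cells (NL4-3, Ba-L) or MT-2 cells (92HT594, 92HT599) were infected at MOI 0.16 for 2 h and washed. They were plated at 1 × 10⁴ cells/well (2 × 10⁵/ml) onto half-log compound dilutions. Supernatant p24 was quantified by ELISA at day 5. EC50 was the concentration giving a 50% decrease versus infected, compound-free cells.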

[19] = test system: Human immunodeficiency virus 1; assay: Antiviral activity HIV1 CMU06 infected in human PBMC after 7 days by scintillation counting; assay type: functional, organism-based; conditions: Human immunodeficiency virus 1, CMU06, 168 h; procedure, shortened: as §2
[20] = Therapeutic index, ratio of CC50 for human MT2 cells to EC50 for HIV1 NL4-3 infected in human MT2 cells; assay type: cell-based; conditions: read-out: TI
Procedure, shortened: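 TI was the mean CC50 (XTT, uninfected MT-2) divided by the mean EC50, determined for each cell line in each experiment.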

[21] = test system: Human immunodeficiency virus 1; assay: Antiviral activity HIV1 91US005 infected in human PBMC after 7 days by scintillation counting; assay type: functional, organism-based; conditions: Human immunodeficiency virus 1, 91US005, 168 h; procedure, shortened: as §1
[22] = Therapeutic index, ratio of CC50 for human PBMC to EC50 for HIV1 ROJO infected in human PBMC; conditions: read-out: TI; procedure, shortened: as §4
[23] = test system: Human immunodeficiency virus 1; assay: Antiviral activity HIV1 93TH074 infected in human PBMC after 7 days by scintillation counting; assay type: functional, organism-based; conditions: Human immunodeficiency virus 1, 93TH074, 168 h; procedure, shortened: as §2

## CC(C)(C)c1ccc(C(Cn2cccc(C(F)(F)F)c2=O)NC2Cc3ccccc3C2)cc1 (stereo not drawn)
[1]
  EC50: > 17 µM
[2]
  Ratio EC50: >49
[3]
  EC50: 1.1 µM
[4]
  selectivity ratio: 53
[5]
  EC50: 1.4 µM
[6]
  EC50: 7 µM
[7]
  EC50: 1.5 µM
[8]
  inhibition: inactive
[9]
  EC50: 1.4 µM
[10]
  selectivity ratio: 13
[11]
  selectivity ratio: 1
[12]
  selectivity ratio: < 1
[13]
  inhibition (INH): 92%
[14]
  selectivity ratio: < 1
[15]
  EC50: > 20 µM
[16]
  EC50: 0.206 µM
[17]
  selectivity ratio: < 1
[18]
  EC50: 0.21 µM
[19]
  EC50: 1.2 µM
[20]
  selectivity ratio: 53
[21]
  EC50: > 17 µM
[22]
  selectivity ratio: < 1
[23]
  EC50: 0.12 µM
